# Data from ChEMBL document CHEMBL1926616, “Design, synthesis and biological evaluation of novel glycosylated diphyllin derivatives as topoisomerase II inhibitors” (Eur J Med Chem, 2012).
# The source made the active and inactive calls. The calls are words filed in the database; no cut-off is given here.
# Assays:
# HL-60 [1] = experiment: Induction of apoptosis in human HL60 cells assessed as DNA fragmentation at 10 uM after 36 hrs by gel electrophoresis; type: functional, cell-based
# Summary of the method: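 HL-60 cells were seeded and exposed to compound for 36 h. Harvested cells were lysed with an equal volume of 1.2% SDS, and the fragmented DNA was extracted and resolved by gel electrophoresis.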
# HCT-116 [2] = experiment: Cytotoxicity against human HCT116 cells after 72 hrs by sulforhodamine B and MTT assay; type: functional, cell-based; settings: HCT-116, 72 h
# Summary of the method: (§1)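 Log-phase cells were plated overnight and exposed for 72 h to a 5-concentration gradient, in triplicate wells. SRB arm: 10% cold TCA fixation for 1 h at 4 °C, 4 mg/ml SRB in 1% acetic acid for 15 min, dye dissolved in 10 mM Tris-HCl, read at 520 nm. MTT arm: 5 mg/mL MTT for 4 h at 37 °C, SDS-isobutanol-HCl solubilisation for 12–20 h, read at 570 nm. IC50 by Logit method from at least 3 independent tests.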
# MCF7 = experiment: Cytotoxicity against human MCF7 cells after 72 hrs by sulforhodamine B and MTT assay; type: functional, cell-based; settings: MCF7, 72 h; summary of the method: as §1
# KB [3] = experiment: Cytotoxicity against human KB cells after 72 hrs by sulforhodamine B and MTT assay; type: functional, cell-based; summary of the method: as §1
# [4] = biological target: DNA topoisomerase 2-alpha (Homo sapiens) (UniProt P11388); experiment: Inhibition of human topoisomerase 2-mediated decatenation of kinetoplast DNA at 100 uM after 15 mins by agarose gel electrophoresis
# Chain of DNA topoisomerase 2-alpha (Homo sapiens) (P11388 whole entry): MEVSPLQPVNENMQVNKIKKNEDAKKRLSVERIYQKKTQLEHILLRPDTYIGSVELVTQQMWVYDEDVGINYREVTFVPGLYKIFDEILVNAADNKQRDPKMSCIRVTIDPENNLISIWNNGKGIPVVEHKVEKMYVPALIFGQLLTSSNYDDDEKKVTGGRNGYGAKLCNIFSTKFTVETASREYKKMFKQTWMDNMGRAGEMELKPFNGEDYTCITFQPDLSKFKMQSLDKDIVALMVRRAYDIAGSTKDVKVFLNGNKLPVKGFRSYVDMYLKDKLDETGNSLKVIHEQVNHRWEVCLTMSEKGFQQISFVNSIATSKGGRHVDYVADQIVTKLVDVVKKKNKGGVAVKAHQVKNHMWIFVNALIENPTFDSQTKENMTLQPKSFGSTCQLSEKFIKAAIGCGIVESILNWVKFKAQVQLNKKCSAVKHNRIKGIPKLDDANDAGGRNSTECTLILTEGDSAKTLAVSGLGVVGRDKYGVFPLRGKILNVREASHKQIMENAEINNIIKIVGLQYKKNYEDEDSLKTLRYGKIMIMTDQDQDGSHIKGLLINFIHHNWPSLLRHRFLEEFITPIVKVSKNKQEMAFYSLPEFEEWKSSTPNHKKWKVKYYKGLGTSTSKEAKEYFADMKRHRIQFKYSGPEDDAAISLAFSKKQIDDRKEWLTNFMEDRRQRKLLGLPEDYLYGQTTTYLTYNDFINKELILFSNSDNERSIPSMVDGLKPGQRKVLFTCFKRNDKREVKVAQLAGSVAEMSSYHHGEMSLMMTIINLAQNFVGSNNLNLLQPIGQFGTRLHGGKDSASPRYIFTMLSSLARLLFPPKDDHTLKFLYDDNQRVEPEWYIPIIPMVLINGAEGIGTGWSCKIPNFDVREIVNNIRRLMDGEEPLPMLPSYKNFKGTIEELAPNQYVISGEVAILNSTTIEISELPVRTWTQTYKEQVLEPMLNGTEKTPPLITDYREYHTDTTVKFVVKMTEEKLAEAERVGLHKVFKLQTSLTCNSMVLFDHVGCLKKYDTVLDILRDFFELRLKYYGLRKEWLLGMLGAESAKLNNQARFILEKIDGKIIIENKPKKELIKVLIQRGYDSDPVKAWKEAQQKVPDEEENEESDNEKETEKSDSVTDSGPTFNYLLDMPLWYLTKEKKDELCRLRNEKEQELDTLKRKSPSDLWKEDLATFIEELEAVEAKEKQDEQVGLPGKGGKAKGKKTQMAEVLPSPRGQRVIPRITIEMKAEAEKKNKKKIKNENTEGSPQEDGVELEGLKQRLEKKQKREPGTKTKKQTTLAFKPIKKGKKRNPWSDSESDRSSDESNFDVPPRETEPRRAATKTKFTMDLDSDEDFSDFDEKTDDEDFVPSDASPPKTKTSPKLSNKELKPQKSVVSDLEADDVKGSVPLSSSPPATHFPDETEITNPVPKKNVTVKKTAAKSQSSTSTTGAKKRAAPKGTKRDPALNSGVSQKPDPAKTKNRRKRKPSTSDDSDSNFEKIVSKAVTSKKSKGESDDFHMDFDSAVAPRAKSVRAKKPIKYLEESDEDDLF
# Summary of the method: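 ATP-dependent kDNA decatenation by 1 unit Topo II in 50 mM Tris-HCl pH 7.7, 50 mM KCl, 5 mM MgCl2, 1 mM ATP, 0.5 mM DTT, 0.5 mM EDTA and BSA, run for 15 min at 37 °C. Stopped with 10% SDS, then run on 1% agarose in TAE at 4 V/cm for 1 h and stained with ethidium bromide.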
# HL-60 [5] = experiment: Cell cycle arrest in human HL60 cells assessed as accumulation at G2/M phase at 1 to 10 uM using propidium iodide stain by FACS-flow cytometry; type: functional, cell-based; settings: TDE = time-dependent effect
# HL-60 [6] = experiment: Cell cycle arrest in human HL60 cells assessed as accumulation at S phase at 10 uM after 24 hrs using propidium iodide stain by FACS-flow cytometry (reference value: 38.4%); type: functional
# HCT-116 [7] = experiment: Cell cycle arrest in human HCT116 cells assessed as accumulation at G0/G1 phase at 1 to 10 uM using propidium iodide stain by FACS-flow cytometry; type: functional, cell-based; settings: TDE = time-dependent effect
# HL-60 [8] = experiment: Cell cycle arrest in human HL60 cells assessed as accumulation at G0/G1 phase at 1 to 10 uM using propidium iodide stain by FACS-flow cytometry; type: functional, cell-based; settings: TDE = time-dependent effect
# K562 [9] = experiment: Cytotoxicity against human K562 cells after 72 hrs by sulforhodamine B and MTT assay; type: functional, cell-based; settings: K562, 72 h
# Summary of the method: (§2)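 Log-phase cells were seeded, preincubated (overnight for SRB, 24 h for MTT), then given a five-concentration gradient in triplicate wells for 72 h. For MTT, reagent was added for 4 h at 37 °C, solubilized in SDS-isobutanol-HCl for 12-20 h, and read at 570 nm. IC50 was derived by the Logit method from at least 3 independent tests.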
# HCT-116 [10] = experiment: Cell cycle arrest in human HCT116 cells assessed as accumulation at G2/M phase at 1 to 10 uM after 24 hrs using propidium iodide stain by FACS-flow cytometry; type: functional, cell-based
# HCT-116 [11] = experiment: Cell cycle arrest in human HCT116 cells assessed as accumulation at G2/M phase after 24 hrs using propidium iodide stain by FACS-flow cytometry; type: functional, cell-based
# HL-60 [12] = experiment: Cell cycle arrest in human HL60 cells assessed as accumulation at S phase at 1 uM after 24 hrs using propidium iodide stain by FACS-flow cytometry (reference value: 38.4%); type: functional
# HL-60 [13] = experiment: Cell cycle arrest in human HL60 cells assessed as accumulation at G2/M phase at 10 uM after 24 hrs using propidium iodide stain by FACS-flow cytometry (reference value: 22.6%); type: functional
# HL-60 [14] = experiment: Cell cycle arrest in human HL60 cells assessed as accumulation at G2/M phase at 1 uM after 24 hrs using propidium iodide stain by FACS-flow cytometry (reference value: 22.6%); type: functional
# HL-60 [15] = experiment: Cell cycle arrest in human HL60 cells assessed as accumulation at G0/G1 phase at 10 uM after 24 hrs using propidium iodide stain by FACS-flow cytometry (reference value: 39%); type: functional
# HCT-116 [16] = experiment: Cell cycle arrest in human HCT116 cells assessed as accumulation at G0/G1 phase after 24 hrs using propidium iodide stain by FACS-flow cytometry; type: functional, cell-based
# KB [17] = experiment: Cytotoxicity against vincristine-selected multi drug-resistant human KB cells after 72 hrs by sulforhodamine B and MTT assay; type: functional, cell-based; summary of the method: as §2
# K562 [18] = experiment: Resistance index, ratio of IC50 for adriamycin-selected multi drug-resistant human K562 cells to IC50 for human K562 cells; type: functional
# Summary of the method: (§3)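 Resistance factor is the IC50 in the resistant line divided by the IC50 in the parental line. Both IC50s come from 72 h SRB/MTT growth-inhibition assays, derived by the Logit method from at least 3 independent tests.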
# HL-60 [19] = experiment: Cell cycle arrest in human HL60 cells assessed as accumulation at G2/M phase after 24 hrs using propidium iodide stain by FACS-flow cytometry; type: functional, cell-based
# K562 [20] = experiment: Cytotoxicity against adriamycin-selected multi drug-resistant human K562 cells after 72 hrs by sulforhodamine B and MTT assay; type: functional, cell-based; settings: K562, 72 h; summary of the method: as §2
# HL-60 [21] = experiment: Cell cycle arrest in human HL60 cells assessed as accumulation at G0/G1 phase after 24 hrs using propidium iodide stain by FACS-flow cytometry; type: functional, cell-based
# HCT-116 [22] = experiment: Cell cycle arrest in human HCT116 cells assessed as accumulation at G0/G1 phase at 1 to 10 uM after 24 hrs using propidium iodide stain by FACS-flow cytometry; type: functional, cell-based
# HL-60 [23] = experiment: Cell cycle arrest in human HL60 cells assessed as accumulation at G0/G1 phase at 1 uM after 24 hrs using propidium iodide stain by FACS-flow cytometry (reference value: 39%); type: functional
# KB [24] = experiment: Resistance index, ratio of IC50 for vincristine-selected multi drug-resistant human KB cells to IC50 for human KB cells; type: functional; summary of the method: as §3
# HCT-116 [25] = experiment: Cell cycle arrest in human HCT116 cells assessed as accumulation at G2/M phase at 1 to 10 uM using propidium iodide stain by FACS-flow cytometry; type: functional, cell-based; settings: TDE = time-dependent effect
Compound,Activity (HL-60 [1]),IC50 (HCT-116 [2]),IC50 (MCF7),IC50 (KB [3]),inhibition [4],Ratio IC50 (K562 [18]),other results
COc1cc2c(O[C@H]3O[C@@H](C)[C@@H](O)[C@@H](O)[C@@H]3O)c3c(c(-c4ccc5c(c4)OCO5)c2cc1OC)C(=O)OC3 [PATENTIFLORIN B],Active,> 10000 nM,1420 nM,> 10000 nM,inactive,–,–
COc1cc2c(O[C@@H]3O[C@@H]4CO[C@@H](C)O[C@H]4[C@H](O)[C@H]3O)c3c(c(-c4ccc5c(c4)OCO5)c2cc1OC)C(=O)OC3,Active,8 nM,4 nM,3 nM,Active,19.4,Activity (HL-60 [5]): tde; Activity (HL-60 [6]): 19.2%; Activity (HCT-116 [7]): tde; Activity (HL-60 [8]): tde; IC50 (K562 [9]): 44 nM; Activity (HCT-116 [10]): Active; Activity (HCT-116 [11]): Dose-dependent effect; Activity (HL-60 [12]): 23.4%; Activity (HL-60 [13]): 24.6%; Activity (HL-60 [14]): 22.9%; Activity (HL-60 [15]): 56.2%; Activity (HCT-116 [16]): Dose-dependent effect; IC50 (KB [17]): 76 nM; Activity (HL-60 [19]): Dose-dependent effect; IC50 (K562 [20]): 853 nM; Activity (HL-60 [21]): Dose-dependent effect; Activity (HCT-116 [22]): Active; Activity (HL-60 [23]): 53.6%; Ratio IC50 (KB [24]): 25.3; Activity (HCT-116 [25]): tde
COc1cc([C@@H]2c3cc4c(cc3[C@@H](O[C@@H]3O[C@@H]5CO[C@@H](C)O[C@H]5[C@H](O)[C@H]3O)[C@H]3COC(=O)[C@H]23)OCO4)cc(OC)c1O [ETOPOSIDE],–,910 nM,1090 nM,850 nM,inactive,47.1,IC50 (K562 [9]): 5160 nM; IC50 (KB [17]): 153000 nM; IC50 (K562 [20]): 243000 nM; Ratio IC50 (KB [24]): 180.3
COc1cc2c(O[C@@H]3O[C@H](C)[C@H](O)[C@H](O)[C@H]3O)c3c(c(-c4ccc5c(c4)OCO5)c2cc1OC)C(=O)OC3,Active,6430 nM,1810 nM,3050 nM,inactive,–,Activity (HL-60 [6]): 34.6%; Activity (HCT-116 [10]): inactive; Activity (HL-60 [12]): 30%; Activity (HL-60 [13]): 24.9%; Activity (HL-60 [14]): 31.5%; Activity (HL-60 [15]): 40.5%; Activity (HCT-116 [22]): inactive; Activity (HL-60 [23]): 38.6%
COc1cc2c(O[C@@H]3O[C@H](CO)[C@@H](O)[C@H](O)[C@H]3O)c3c(c(-c4ccc5c(c4)OCO5)c2cc1OC)C(=O)OC3,–,9670 nM,2440 nM,> 10000 nM,inactive,–,–
COc1cc2c(O[C@H]3O[C@@H](C)[C@@H](OC(C)=O)[C@@H](O)[C@@H]3O)c3c(c(-c4ccc5c(c4)OCO5)c2cc1OC)C(=O)OC3 [4'-O-ACETYLPATENTIFLORIN B],–,270 nM,110 nM,140 nM,Active,–,–
COc1cc2c(O[C@@H]3O[C@H](COCc4ccccc4)[C@@H](O)[C@H](O)[C@H]3O)c3c(c(-c4ccc5c(c4)OCO5)c2cc1OC)C(=O)OC3,–,36 nM,28 nM,15 nM,Active,–,–
COc1cccc2c1C(=O)c1c(O)c3c(c(O)c1C2=O)C[C@@](O)(C(=O)CO)C[C@@H]3O[C@H]1C[C@H](N)[C@H](O)[C@H](C)O1 [DOXORUBICIN],–,–,–,–,–,132.2,–
COc1cc2c(O[C@@H]3O[C@@H]4CO[C@@H](C(C)C)O[C@H]4[C@H](O)[C@H]3O)c3c(c(-c4ccc5c(c4)OCO5)c2cc1OC)C(=O)OC3,–,16 nM,0.2 nM,0.6 nM,Active,–,–
